FID counter: compounds displacing fluorescent DNA intercalator, primary screen, artefact control for HCV NS3 helicase inhibitor project, biochemical, FID fluorescence | DNA fluorescent intercalator displacement | inhibition, % at 7.9 µM | 290,000 compounds, 0.17% hits | AID 1845, 2009; in the data active = inhibition above about 37%;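 note: 0% = vehicle and 100% = reference compound; higher means more ethidium bromide displaced from hairpin DNA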
IMP-1 inh-1: IMP-1 metallo-beta-lactamase inhibitors, primary screen, biochemical, epi-absorbance readout, Pseudomonas aeruginosa enzyme. metallo-beta-lactamase IMP-1 (Pseudomonas aeruginosa). 290,000 compounds, 0.45% hits. AID 1556, 2009. inhibition, % at 5.6 µM. purified IMP-1, nitrocefin hydrolysis, epi-absorbance fluorescence;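 active = inhibition above the mean plus 3 SD of all compounds in the same screening run, cut at about 4.5% in these data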;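 note: 0% = IMP-1 with DMSO and 100% = DMSO wells lacking enzyme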
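System: Purified recombinant IMP-1 metallo-beta-lactamase enzyme | Measured by: Fluorescence quenching readout, ex 480/em 530 nm | Replication: Singlicate | Incubation: 15 min preincubation plus 25 min reaction at 25 °C | Evaluation: Percent inhibition from optical density relative to buffer-blank wells | Benchmarks: DMSO with and without IMP-1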
UBC9 SUMO inh: inhibitors of in vitro SUMOylation cascade, primary screen, biochemical, HTRF, uHTS | SUMO-conjugating enzyme UBC9 (Homo sapiens), P63279 | HTRF SUMOylation assay, SAE1/SAE2 + UBC9 | 290,000 compounds, 0.36% hits | AID 2006, 2009 | inhibition, % at 35 µM; in the data active = inhibition above about 50%, passing the limit was not always enough
Target sequence (P63279 whole entry, looked up): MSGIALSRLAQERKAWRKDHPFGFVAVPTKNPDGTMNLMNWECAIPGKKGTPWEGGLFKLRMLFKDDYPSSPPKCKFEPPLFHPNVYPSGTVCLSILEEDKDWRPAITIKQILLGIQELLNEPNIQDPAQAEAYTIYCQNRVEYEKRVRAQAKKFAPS
NS3 helicase inh: inhibitors of HCV NS3 helicase, primary screen, biochemical, Cy5 molecular beacon fluorescence; inhibition, % at 10.9 µM; AID 1800, 2009; 290,000 compounds, 0.56% hits; NS3 helicase DNA unwinding; Hepatitis C virus NS3 helicase;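 active = inhibition above the mean of all tested compounds plus 3 SD, set per campaign, cut at about 35% in these data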;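 note: 0% = DMSO wells and 100% = thioflavine S control wells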
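System: Hepatitis C virus NS3 helicase domain fragment enzyme | Reagent: Annealed dual-labelled DNA beacon duplex, ATP-started | Compound dosing: 10.9 µM single point, 0.8% DMSO | Incubation: 1 h reaction at 25 °C, ATP-initiated | Technique: Cy5 fluorescence | Evaluation: Percent inhibition from t60/t0 fluorescence ratio | Benchmarks: Low DMSO, high thioflavine S at 110 µM | Replication: Singlicate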
VIM-2 inhibitor: VIM-2 metallo-beta-lactamase inhibitors, primary screen, biochemical, epi-absorbance readout, Pseudomonas aeruginosa enzyme; AID 1527, 2009; purified VIM-2, nitrocefin hydrolysis, epi-absorbance fluorescence; 290,000 compounds, 0.89% hits; inhibition, % at 5.6 µM;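 active = inhibition above the mean of all tested compounds plus 3 SD, cutoff set per screening run, cut at about 7.5% in these data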;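 note: red hydrolysis product quenches plate fluorescence so inhibitors raise well fluorescence; 0% = enzyme with DMSO and 100% = DMSO without enzyme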
IMP-1 inh-2: IMP-1 metallo-beta-lactamase inhibitors, confirmation, selectivity assay for selective VIM-2 inhibitor project, biochemical, epi-absorbance readout, triplicate; purified IMP-1, nitrocefin hydrolysis, epi-absorbance fluorescence; shares compounds with VIM-2 inhibitor; inhibition, % at 5.6 µM; 1,300 tested, under 10 active; call rule not given here;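 note: 0% = enzyme with vehicle and 100% = vehicle without enzyme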
VIM-2 FRET ctr: VIM-2 inhibitors in FRET format, confirmation, artefact control for selective VIM-2 inhibitor project, biochemical, epi-absorbance artifact exclusion; inhibition, % at 5.6 µM; 1,300 compounds, 23% hits; shares compounds with VIM-2 inhibitor; purified VIM-2, CCF2 FRET substrate hydrolysis;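 active = inhibition above the mean of all tested compounds plus 3 SD, cut at about 19% in these data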;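 note: 0% = VIM-2 plus DMSO and 100% = no enzyme wells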
TEM-1 counter: TEM-1 serine beta-lactamase inhibitors, counter-screen for VIM-2 inhibitor project, biochemical, epi-absorbance, HTS; shares compounds with VIM-2 inhibitor; Purified TEM-1, nitrocefin hydrolysis, epi-absorbance fluorescence; inhibition, % at 5.6 µM; 1,300 compounds, 3% hits; AID 1866, 2009;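 active = inhibition above that campaign's mean inhibition plus 3 SD, cut at about 0.46% in these data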;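 note: 0% = TEM-1 with DMSO and 100% = TEM-1 with 100 µM potassium clavulanate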
Target sequence (P62593 whole entry, looked up): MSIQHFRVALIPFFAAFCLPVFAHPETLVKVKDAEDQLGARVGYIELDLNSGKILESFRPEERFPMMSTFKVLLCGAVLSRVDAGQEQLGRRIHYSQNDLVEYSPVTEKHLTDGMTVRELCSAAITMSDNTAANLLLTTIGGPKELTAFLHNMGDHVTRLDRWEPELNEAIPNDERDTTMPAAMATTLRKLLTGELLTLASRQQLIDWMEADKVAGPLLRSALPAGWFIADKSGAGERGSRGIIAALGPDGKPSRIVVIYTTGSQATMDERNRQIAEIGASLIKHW
VIM-2 inh conf: VIM-2 metallo-beta-lactamase inhibitors, confirmation, biochemical, epi-absorbance, hits shared with IMP-1 screen | shares compounds with VIM-2 inhibitor | purified VIM-2, nitrocefin hydrolysis | inhibition, % at 5.6 µM | 1,300 compounds, 96% hits;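 active = inhibition of the VIM-2 beta-lactamase enzyme above about 11% from the earlier first-round screen, limit read from the data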;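 note: 0% = VIM-2 with DMSO and 100% = buffer wells without enzyme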
* hit, by the source's call; . = not tested or not shown. Sampled rows, rich in hits. Any-hit rate of the full collection: about 2.1%.

SMILES	FID counter	IMP-1 inh-1	UBC9 SUMO inh	NS3 helicase inh	VIM-2 inhibitor	IMP-1 inh-2	VIM-2 FRET ctr	TEM-1 counter	VIM-2 inh conf
COc1cc(/C=C2\SC(=S)N(CCC(=O)N3CCN(C)CC3)C2=O)cc(OC)c1OC	13	2	9	-63	15*	-2	1	-6	25*
CCCc1cc(=O)oc2cc(C)cc(OCC(=O)NCc3ccccn3)c12	-31	-1	27	4	-2	.	.	.	.
Cc1nc2ccccc2c2oc(C(=O)NCCN3CCN(C)CC3)cc12	19	-6	0	10	42*	-4	1	-8	53*
Cc1cc2c(cc1C)C(c1ccsc1)CC(=O)N2 (stereo not given)	-21	-4	-12	13	-1	.	.	.	.
CC(=O)c1ccc(NC(=O)C2=CC(c3cccs3)=NS(=O)(=O)N2C)cc1	-3	-2	.	1	-1	.	.	.	.
c1cncc(CNc2ncnc3sc4c(c23)CCCC4)c1	-11	-1	16	10	1	.	.	.	.
Cc1ccc(-c2cn3c(=S)[nH]nc3s2)cc1	-7	-4	-4	-1	45*	-4	69*	-6	54*
C[N+]1(CC(=O)NNc2c3ccccc3nc3ccccc23)CCOCC1	43*	-4	-8	9	21*	-5	3	-10	33*
CCOC(=O)C1C(=O)NC(N2CCCCC2)=NC1c1ccccc1 (stereo not given)	-2	-4	4	5	-4	.	.	.	.
Cc1cc(C)cc(NCc2cc(=O)oc3cc(-c4ccccc4)c(O)cc23)c1	2	2	4	0	0	.	.	.	.
CC(=O)NCCn1c(SCC(=O)c2ccccc2)nc2ccccc2c1=O	-23	-2	18	0	14*	-2	24*	-4	20*
O=[N+]([O-])c1ccc(C23CC4CC(CC(O)(C4)C2)C3)cc1	-2	-1	-2	-5	15*	-3	34*	-5	22*
Cc1cc(OCC(=O)Nc2cccnc2)c2c(C)cc(=O)oc2c1	-15	-1	27	2	21*	-3	-3	-8	33*
CN1CCN(C(=O)CSc2nc3c(c(=O)n(C)c(=O)n3C)n2C)CC1	-5	-2	6	-1	76*	-4	2	-7	79*
O=C(Nc1cccnc1)C1CC(=O)N(c2ccc(F)cc2)C1 (stereo not given)	-3	-2	17	9	-2	.	.	.	.
CN1CCN(S(=O)(=O)c2ccc(NC(=S)NC(=O)c3ccccc3)cc2)CC1	-3	0	1	-4	34*	-2	-2	-6	63*
CCOc1ccc(C(=O)Nc2ccc(N3CCN(C)CC3)cc2)cc1Br	25	-3	17	-71	24*	-3	-3	-7	43*
O=[N+]([O-])c1ccc(Cl)c(-c2ccc(/C=N/n3cnnc3)o2)c1	-9	-2	5	2	45*	-4	-1	-6	52*
COc1ccccc1OCCCOc1ccc(/C=C2\SC(=O)NC2=O)cc1OC	-26	-2	18	25	-2	.	.	.	.
Cc1c(OC(C)C(=O)NCC2CCC(C(=O)O)CC2)ccc2c3c(c(=O)oc12)CCCC3 (stereo not given)	-65	-4	3	-4	-2	.	.	.	.
O=C(Nc1nnc(CSCc2ccccc2F)s1)c1cccc([N+](=O)[O-])c1	3	0	13	13	5	.	.	.	.
COc1ccc(/C=C(\C#N)C(=O)OCC(=O)NC2CC2)cc1	0	-3	18	8	-2	.	.	.	.
Cc1[nH]n(-c2ccccc2)c(=O)c1N=Nc1ccc(C(=O)O)cc1	-16	-4	2	5	2	.	.	.	.
CCN(CC)c1nc(-c2ccc(C(=O)NN)cc2)nc(-c2ccc(C(=O)NN)cc2)n1	-36	-3	18	-29	75*	-3	4	-6	85*
CCCCn1c(N)c(N(CCC(C)C)C(=O)CSc2nnc(C)s2)c(=O)[nH]c1=O	-10	-5	16	0	-2	.	.	.	.
SMILES	FID counter	IMP-1 inh-1	UBC9 SUMO inh	NS3 helicase inh	VIM-2 inhibitor	IMP-1 inh-2	VIM-2 FRET ctr	TEM-1 counter	VIM-2 inh conf
O=C(CSc1nnc(NC(=O)c2ccccc2[N+](=O)[O-])s1)NCc1ccco1	-2	-2	5	7	41*	-3	64*	-7	46*
Cc1cccn2c(=O)c3cc(C(=O)NCCCN4CCCC4=O)n(C)c3nc12	-26	-1	10	-2	17*	-2	-8	1.2*	26*
COc1ccc(Nc2nc(N3CCCC3)c3ccccc3n2)cc1	15	-3	19	-43	19*	-2	-7	-4	35*
COC(C[C@H](O)[C@@H](C)[C@H](O)COCc1ccccc1)OC	.	.	10	.	.	.	.	.	.
O=P(c1ccccc1)(c1ccccc1)c1cc(S(=O)(=O)O)ccc1O	-6	-2	5	5	-3	.	.	.	.
Cc1cccnc1CN1CCN(C(=O)c2cc(COc3ccc4ncccc4c3)on2)CC1	-25	-3	7	1	48*	-3	-20	-4	64*
